Data set [1] can be described thus: Drug uptake in rat brain administered as iv cassette dose. In kind it is ADME, organism-based. The conditions noted are these: in vivo. In short, it runs like this:
(§1)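 Cassette dosing in male Sprague-Dawley rats (~300 g, n = 1 per experiment), with carotid artery and jugular vein catheters. Animals acclimated about one week with food and water ad libitum. Plasma (ng/mL) and brain (ng/g) levels were measured and Kp calculated.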

For data set [2], the target named is Metabotropic glutamate receptor 4 (Rattus norvegicus, UniProt P31423). The data set is described as follows: Positive allosteric modulation of rat mGlu4 receptor expressed in HEK cells co-expressing GIRK1/2 assessed as increase in glutamate-induced thallium flux preincubated for 140 secs followed by glutamate addition and measured after 2.5 mins by FluoZin-2-AM dye based fluorescence assay. It counts as cell-based. In short, it runs like this: (§2)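 HEK cells co-expressing rat mGlu4 and GIRK1/2 were loaded for 1 h at room temperature with FluoZin-2 AM (330 nM final) in HBSS/20 mM HEPES pH 7.4. Compound was incubated 140 s, then thallium buffer with or without agonist was added. Reading continued for 2.5 min at room temperature. Potency was fitted by four-parameter logistic.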

Data set [3] can be described thus: Intrinsic clearance in human liver microsomes at 1 uM preincubated for 5 mins followed by NADPH addition measured up to 45 mins by LC-MS/MS analysis. The conditions noted are these: read-out: CLH. In kind it is ADME, Microsome. Summed up:
(§3)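 Intrinsic and predicted hepatic clearance derived from liver microsome incubations.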
On the technique in general: Liver microsomes are a subcellular fraction often used to study metabolism.

Data set [4] in a line: Clearance in rat administered as iv cassette dose. It counts as ADME, organism-based. The conditions noted are these: in vivo. In short, it runs like this:
(§4)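 IV cassette in male Sprague-Dawley rats (~300 g, n = 1 per experiment), cannulated in carotid artery and jugular vein and acclimated about one week. Plasma clearance, Vss, t1/2 and MRT were derived.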

Data set [5] can be described thus: Fraction unbound in human plasma after 4 hrs by equilibrium dialysis method. In kind it is ADME, cell-free. (In equilibrium dialysis free small molecules cross a membrane that holds back macromolecules.)
Data set [6] in a line: Half life in rat administered as iv cassette dose. In kind it is ADME, organism-based. The conditions noted are these: in vivo. Summed up:
as §4

Data set [7] can be described thus: Intrinsic clearance in rat liver microsomes at 1 uM preincubated for 5 mins followed by NADPH addition measured up to 45 mins by LC-MS/MS analysis. It counts as ADME, Microsome. The conditions noted are these: read-out: CLH. Summed up:
as §3

A short description of data set [8]: Plasma concentration in rat administered as iv cassette dose. It counts as ADME, organism-based. The conditions noted are these: in vivo. In short, it runs like this: as §1
Data set [9] has as its target T1, Metabotropic glutamate receptor 4 (Homo sapiens, UniProt Q14833). Put plainly: Positive allosteric modulation of human mGlu4 receptor expressed in CHO cells co-expressing Gqi5 assessed as increase in glutamate-induced calcium mobilization preincubated for 142 secs followed by EC20 glutamate addition and measured after 147 secs by Fluo-4-AM dye based fluorescence assay relative to control. It counts as functional, cell-based. Summed up:
(§5)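 CHO cells expressing human mGlu4 and Gqi5, plated at 30,000 cells/well and grown overnight at 37 °C, 5% CO2. Cells were loaded with 1 μM Fluo-4 AM for 45 min at 37 °C in HBSS/20 mM HEPES/2.5 mM probenecid. Compounds were run as 10-point, 1:3 dilution series. After 142 s, EC20 glutamate was added; 147 s later, EC80 glutamate. Fluorescence was normalized to the maximal glutamate response. EC50 and %Glu Max were fitted by four-parameter logistic, with maximum normalized to PHCCC.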
For orientation: Calcium flux is commonly read through the fluorescence of an indicator in the cells.

The nature of data set [10]: Drug uptake in cerebrospinal fluid of Sprague-Dawley rat model of haloperidol-induced catalepsy at 10 mg/kg, po. It counts as ADME, organism-based. The conditions noted are these: in vivo, read-out: Drug uptake. In short, it runs like this: (§6)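 Male Sprague-Dawley rats given haloperidol 0.75 mg/kg i.p., then returned to cages for 60 min. Compound 10 mg/kg was dosed orally 30 min before catalepsy testing. Plasma, brain and CSF were then assayed, and free levels reported.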

A short description of data set [11]: Drug uptake in brain of Sprague-Dawley rat model of haloperidol-induced catalepsy at 10 mg/kg, po. It counts as ADME, organism-based. The conditions noted are these: in vivo, read-out: Drug uptake. In short, it runs like this:
as §6

The nature of data set [12]: Plasma concentration in Sprague-Dawley rat model of haloperidol-induced catalepsy at 10 mg/kg, po. It counts as ADME, organism-based. The conditions noted are these: in vivo. In short, it runs like this:
as §6

Data set [13] addresses T2, Cytochrome P450 1A2 (Homo sapiens, UniProt P05177).
T2 sequence (P05177 whole entry): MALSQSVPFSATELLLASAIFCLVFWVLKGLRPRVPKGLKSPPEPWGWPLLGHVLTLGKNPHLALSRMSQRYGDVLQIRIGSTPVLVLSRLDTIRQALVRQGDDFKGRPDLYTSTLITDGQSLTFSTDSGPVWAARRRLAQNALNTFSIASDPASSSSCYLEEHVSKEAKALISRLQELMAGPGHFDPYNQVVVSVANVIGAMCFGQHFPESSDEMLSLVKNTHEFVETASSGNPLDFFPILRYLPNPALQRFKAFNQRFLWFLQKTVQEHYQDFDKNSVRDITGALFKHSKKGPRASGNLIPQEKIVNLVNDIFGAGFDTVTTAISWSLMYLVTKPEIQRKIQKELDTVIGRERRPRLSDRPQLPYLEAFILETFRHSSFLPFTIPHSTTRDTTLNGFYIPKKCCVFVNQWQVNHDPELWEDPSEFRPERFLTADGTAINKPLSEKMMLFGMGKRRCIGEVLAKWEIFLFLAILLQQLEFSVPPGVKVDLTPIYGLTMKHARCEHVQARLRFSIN
Put plainly: Inhibition of CYP1A2 in human liver microsomes using phenacetin as substrate preincubated for 15 mins followed by substrate addition and measured after 8 mins by LC-MS/MS analysis. It counts as ADME. Summed up:
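IC50 for CYP1A2 inhibition determined in human liver microsomes using specific probe substrate-metabolite pairs.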

Data set [14] addresses T1, Metabotropic glutamate receptor 4. Put plainly: Positive allosteric modulation of human mGlu4 receptor expressed in CHO cells co-expressing Gqi5 assessed as increase in glutamate-induced calcium mobilization preincubated for 142 secs followed by EC20 glutamate addition and subsequent EC80 glutamate addition after 147 secs by Fluo-4-AM dye based fluorescence assay. It counts as functional, cell-based. In short, it runs like this:
as §5

Data set [15] concerns the target Metabotropic glutamate receptor 7 (Rattus norvegicus) (UniProt P35400). The data set is described as follows: Allosteric modulation of rat mGlu7 receptor expressed in HEK cells co-expressing GIRK1/2 assessed as change in glutamate-induced thallium flux preincubated for 2.5 mins followed by glutamate addition by FluoZin-2-AM dye based fluorescence assay. In kind it is cell-based.

For data set [16], the target named is Metabotropic glutamate receptor 5 (Rattus norvegicus) (UniProt P31424). Put plainly: Allosteric modulation of rat mGlu5 receptor assessed as change in glutamate-induced calcium mobilization at 10 uM preincubated for 2.5 mins followed by glutamate addition by Fluo-4-AM dye based fluorescence assay. In kind it is functional. In short, it runs like this: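 Human mGlu1 and rat mGlu5 tested by calcium mobilization with a double addition. 10 μM compound was added, then 2.5 min later a full glutamate concentration range. A left shift of more than 2-fold was scored as potentiation. A right shift of more than 2-fold, or a depression of the maximum response by at least 75%, was scored as antagonism.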

Data set [17] is described as follows: Brain to plasma partition coefficient, Kp of the compound in rat administered as iv cassette dose. In kind it is ADME, organism-based. The conditions noted are these: brain and plasma, read-out: Kp. In short, it runs like this:
as §1

Data set [18] concerns the target Metabotropic glutamate receptor 4 (Rattus norvegicus) (UniProt P31423). Put plainly: Positive allosteric modulation of rat mGlu4 receptor expressed in HEK cells co-expressing GIRK1/2 assessed as increase in glutamate-induced thallium flux preincubated for 140 secs followed by glutamate addition and measured after 2.5 mins by FluoZin-2-AM dye based fluorescence assay relative to control. It counts as cell-based. In short, it runs like this:
as §2

The nature of data set [19]: Fraction unbound in rat plasma after 4 hrs by equilibrium dialysis method. In kind it is ADME, cell-free.
The subject of data set [20] is Rattus norvegicus. Put plainly: Reversal of haloperidol-induced catalepsy in Sprague-Dawley rat assessed as decrease in latency to remove forepaws from bar at 10 mg/kg, po administered 30 mins prior to test. It counts as functional, organism-based. In short, it runs like this: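 Male Sprague-Dawley rats were randomized and given haloperidol 0.75 mg/kg i.p., then 60 min in home cage. Vehicle or compound (10 mg/kg) was given orally 30 min before catalepsy testing, N = 11–12 rats/group. Data analyzed by one-way ANOVA with Dunnett's test versus vehicle + haloperidol.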

Activity calls are given as the source filed them. No cut-off for these calls is given here.

Experimental findings from ChEMBL document CHEMBL4308847, “Discovery, Structure-Activity Relationship, and Biological Characterization of a Novel Series of 6-((1 H-Pyrazolo[4,3- b]pyridin-3-yl)amino)-benzo[ d]isothiazole-3-carboxamides as Positive Allosteric Modulators of the Metabotropic Glutamate Receptor 4 (mGlu4)” (J Med Chem, 2018) are described below.

T1 sequence (Q14833 whole entry): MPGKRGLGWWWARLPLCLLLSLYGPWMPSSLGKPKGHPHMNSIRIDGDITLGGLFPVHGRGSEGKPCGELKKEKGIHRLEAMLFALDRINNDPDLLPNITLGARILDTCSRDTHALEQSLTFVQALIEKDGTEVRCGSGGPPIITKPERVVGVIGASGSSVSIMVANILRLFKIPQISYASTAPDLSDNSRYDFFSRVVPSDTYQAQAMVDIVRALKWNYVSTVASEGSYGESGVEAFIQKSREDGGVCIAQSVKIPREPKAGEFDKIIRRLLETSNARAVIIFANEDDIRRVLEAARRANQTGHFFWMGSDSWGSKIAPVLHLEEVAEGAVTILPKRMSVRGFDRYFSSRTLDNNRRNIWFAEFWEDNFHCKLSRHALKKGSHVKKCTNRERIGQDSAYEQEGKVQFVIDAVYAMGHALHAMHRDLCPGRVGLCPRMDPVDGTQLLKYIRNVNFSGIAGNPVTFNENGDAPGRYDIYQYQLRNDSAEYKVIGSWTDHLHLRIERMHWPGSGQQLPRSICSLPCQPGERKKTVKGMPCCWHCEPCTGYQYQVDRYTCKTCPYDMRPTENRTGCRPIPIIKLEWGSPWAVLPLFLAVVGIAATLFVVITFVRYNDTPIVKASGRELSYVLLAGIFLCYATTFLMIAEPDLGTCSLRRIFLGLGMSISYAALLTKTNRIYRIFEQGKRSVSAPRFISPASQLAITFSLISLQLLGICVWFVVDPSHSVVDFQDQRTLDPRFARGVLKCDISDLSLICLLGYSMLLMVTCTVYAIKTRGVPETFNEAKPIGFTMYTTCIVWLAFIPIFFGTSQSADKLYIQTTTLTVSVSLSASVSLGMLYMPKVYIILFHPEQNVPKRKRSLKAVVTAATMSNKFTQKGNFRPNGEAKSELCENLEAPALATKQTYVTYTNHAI
Chain of Metabotropic glutamate receptor 4 (Rattus norvegicus, UniProt P31423) (P31423 whole entry): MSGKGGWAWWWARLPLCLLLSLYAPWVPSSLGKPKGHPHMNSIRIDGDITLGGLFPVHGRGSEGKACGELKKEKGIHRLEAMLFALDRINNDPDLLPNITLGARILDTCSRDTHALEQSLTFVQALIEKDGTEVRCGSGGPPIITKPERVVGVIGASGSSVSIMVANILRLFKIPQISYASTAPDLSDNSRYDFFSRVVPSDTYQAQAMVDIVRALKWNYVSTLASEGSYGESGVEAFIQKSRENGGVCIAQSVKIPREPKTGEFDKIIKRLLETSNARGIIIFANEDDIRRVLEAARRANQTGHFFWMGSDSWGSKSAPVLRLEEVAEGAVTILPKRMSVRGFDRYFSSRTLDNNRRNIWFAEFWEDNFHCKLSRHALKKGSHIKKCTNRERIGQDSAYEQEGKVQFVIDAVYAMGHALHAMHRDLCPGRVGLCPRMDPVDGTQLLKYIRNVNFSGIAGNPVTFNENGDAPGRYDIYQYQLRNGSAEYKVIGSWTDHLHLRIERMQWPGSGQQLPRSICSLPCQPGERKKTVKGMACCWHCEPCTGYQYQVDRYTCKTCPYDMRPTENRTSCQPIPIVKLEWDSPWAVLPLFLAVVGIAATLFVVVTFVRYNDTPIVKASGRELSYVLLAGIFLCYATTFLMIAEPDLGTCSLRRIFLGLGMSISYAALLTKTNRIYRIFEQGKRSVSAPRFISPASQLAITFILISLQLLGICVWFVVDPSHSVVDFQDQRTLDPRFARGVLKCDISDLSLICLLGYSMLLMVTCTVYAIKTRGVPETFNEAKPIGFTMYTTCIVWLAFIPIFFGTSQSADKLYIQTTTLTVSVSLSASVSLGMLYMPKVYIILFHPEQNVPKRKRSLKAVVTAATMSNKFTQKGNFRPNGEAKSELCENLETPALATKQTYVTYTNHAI
Chain of Metabotropic glutamate receptor 4 (Rattus norvegicus) (P31423 whole entry): as above
Chain of Metabotropic glutamate receptor 5 (Rattus norvegicus) (P31424 21-1203 limits assumed): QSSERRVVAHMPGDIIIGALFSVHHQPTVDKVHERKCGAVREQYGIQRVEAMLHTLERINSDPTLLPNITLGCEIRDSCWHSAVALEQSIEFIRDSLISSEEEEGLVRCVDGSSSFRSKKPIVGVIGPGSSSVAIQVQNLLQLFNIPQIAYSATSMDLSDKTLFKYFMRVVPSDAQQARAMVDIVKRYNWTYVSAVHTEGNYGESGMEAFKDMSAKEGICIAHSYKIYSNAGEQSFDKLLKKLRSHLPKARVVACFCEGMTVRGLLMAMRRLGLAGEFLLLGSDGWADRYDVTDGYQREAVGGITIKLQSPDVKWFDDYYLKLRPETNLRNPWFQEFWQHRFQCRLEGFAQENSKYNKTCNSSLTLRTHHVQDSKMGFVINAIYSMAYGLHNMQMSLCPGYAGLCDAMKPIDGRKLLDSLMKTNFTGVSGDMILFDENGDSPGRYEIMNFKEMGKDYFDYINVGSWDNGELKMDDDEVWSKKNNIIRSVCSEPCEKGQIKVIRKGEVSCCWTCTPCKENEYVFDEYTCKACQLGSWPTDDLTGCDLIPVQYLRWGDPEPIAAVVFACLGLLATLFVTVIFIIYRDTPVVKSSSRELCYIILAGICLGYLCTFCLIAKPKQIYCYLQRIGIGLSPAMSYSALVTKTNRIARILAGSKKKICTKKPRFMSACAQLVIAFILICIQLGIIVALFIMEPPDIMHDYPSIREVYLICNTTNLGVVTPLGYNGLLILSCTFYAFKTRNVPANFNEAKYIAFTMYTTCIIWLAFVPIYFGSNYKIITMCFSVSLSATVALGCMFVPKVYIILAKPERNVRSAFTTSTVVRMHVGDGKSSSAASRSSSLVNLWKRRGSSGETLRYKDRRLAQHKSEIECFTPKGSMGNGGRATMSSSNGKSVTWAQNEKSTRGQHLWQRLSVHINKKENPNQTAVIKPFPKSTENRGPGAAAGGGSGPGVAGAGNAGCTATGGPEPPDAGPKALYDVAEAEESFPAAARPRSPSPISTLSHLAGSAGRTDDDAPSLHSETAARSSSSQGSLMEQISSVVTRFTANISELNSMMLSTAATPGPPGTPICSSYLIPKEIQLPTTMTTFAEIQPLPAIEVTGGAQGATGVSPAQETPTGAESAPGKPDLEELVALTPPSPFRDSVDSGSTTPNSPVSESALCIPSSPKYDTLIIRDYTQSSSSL
Chain of Metabotropic glutamate receptor 7 (Rattus norvegicus) (P35400 whole entry): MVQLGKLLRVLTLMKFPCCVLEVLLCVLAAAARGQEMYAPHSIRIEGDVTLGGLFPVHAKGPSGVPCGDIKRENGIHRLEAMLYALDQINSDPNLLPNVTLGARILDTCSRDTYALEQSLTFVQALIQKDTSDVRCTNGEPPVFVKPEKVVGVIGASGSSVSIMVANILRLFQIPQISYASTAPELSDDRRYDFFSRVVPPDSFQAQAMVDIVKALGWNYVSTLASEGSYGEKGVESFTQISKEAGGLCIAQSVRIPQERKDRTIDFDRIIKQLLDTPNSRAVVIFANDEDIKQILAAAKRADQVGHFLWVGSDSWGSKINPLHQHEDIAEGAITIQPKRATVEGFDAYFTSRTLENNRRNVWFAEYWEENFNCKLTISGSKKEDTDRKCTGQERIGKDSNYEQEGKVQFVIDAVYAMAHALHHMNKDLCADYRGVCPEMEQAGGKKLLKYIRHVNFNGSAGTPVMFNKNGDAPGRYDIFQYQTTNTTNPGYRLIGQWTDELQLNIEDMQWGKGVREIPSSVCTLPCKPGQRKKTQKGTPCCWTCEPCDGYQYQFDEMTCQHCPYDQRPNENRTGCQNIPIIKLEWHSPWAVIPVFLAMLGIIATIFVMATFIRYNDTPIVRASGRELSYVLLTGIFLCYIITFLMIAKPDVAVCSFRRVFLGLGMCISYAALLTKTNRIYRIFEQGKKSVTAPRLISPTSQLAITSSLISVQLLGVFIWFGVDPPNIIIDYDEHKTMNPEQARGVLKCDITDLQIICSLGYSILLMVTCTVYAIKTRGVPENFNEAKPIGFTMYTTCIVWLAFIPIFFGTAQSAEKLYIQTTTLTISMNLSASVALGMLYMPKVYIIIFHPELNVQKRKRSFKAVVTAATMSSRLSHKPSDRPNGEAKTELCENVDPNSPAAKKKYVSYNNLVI

One may read the EC50 as the concentration giving half of the maximal effect. Usually clearance stands for a measure of how efficiently the substance is removed, as volume per time. A high value points to a high capacity for elimination. In general, fraction unbound refers to the share of the substance not bound to proteins or other matrix. A word on the half-life: it is the time in which the quantity being followed falls by half. Low readings indicate fast loss, high ones slow loss. Broadly, the IC50 is the concentration needed to halve the response being measured. A low value points to higher potency. By Kp is commonly meant tissue or fluid exposure divided by exposure in the circulation. Consider `O=C(NC1CC(F)(F)C1)c1nsc2cc(Nc3n[nH]c4cccnc34)ccc12`, for which the Drug uptake in data set [1] amounted to 107 ng/g. Further, the EC50 in data set [2] stood at 82.7 nM; in data set [14] it was 50.1 nM. For the same compound, the values for the CLint scaled at 1 µM in [3] and in [7] were 19 mL/min/kg and 34.2 mL/min/kg, respectively. Moreover, the clearance in data set [4] is 3.1 mL/min/kg. Also, the figures for the fraction unbound at 4 h in data set [5] and in data set [19] were 0.024 and 0.005, respectively. In [6], this compound gave a half-life of 7.42 h. In addition, in [8], the Cp worked out at 284 ng/mL. The %max is 50.5% in data set [9] and 76.8% in data set [18]. Moreover, the values for the concentration in data set [10], in [11] and in data set [12] were 46 nM, 252 nM and 1120 nM, respectively. The same compound gave an IC50 in data set [13] above 30000 nM. In addition, the result in [15] and in [16] was inactive. For the same compound, in data set [17], the Kp stood at 0.4. Moreover, the outcome in data set [20] was Active.
Consider `CC(C)(C)Cc1noc2cc(Nc3n[nH]c4nccnc34)ccc12`, for which the Drug uptake in [1] is 285 ng/g. Also, the EC50 stood at 501 nM in data set [2] and 860 nM in [14]. The values for the CLint scaled at 1 µM in [3] and in [7] were 7.2 mL/min/kg and 62.5 mL/min/kg, respectively. Further, the clearance in data set [4] is 37.8 mL/min/kg. In addition, the fraction unbound at 4 h in data set [5] and in data set [19] was 0.023 in each case. The compound also showed a half-life in data set [6] of 1.46 h. The compound further gave a Cp in [8] of 60.5 ng/mL. For the same compound, the %max in [9] turned out to be 83.5%; in data set [18], 98.7%. The figures for the concentration in data set [10], in data set [11] and in data set [12] were 627 nM, 958 nM and 450 nM, respectively. Besides, inhibition in data set [13] was half-maximal at 3200 nM (IC50). Also, in data set [17], the Kp turned out to be 4.7. The result in data set [20] was Active.
